MEKK2mut PB1 HTS = signal of MEK5 binding to mutant human MEKK2 PB1 domain. bead flow cytometry, Alexa488-MEK5 binding to MEKK2 mutant. percent response, % at 10 µM. actives 0.35% (n = 290,000). AID 1530; in the data active means percent response above about 24%, passing the limit was not always enough
MEKK3 PB1 HTS = modulators (inhibitors or enhancers) of MEK5 binding to human MEKK3 PB1 domain. Q99759. bead-based flow cytometry, Alexa488-MEK5 binding to MEKK3; actives lie on both sides; 0 = blocked by unlabeled MEK5, 100 = vehicle. binding response (% of control), % at 10 µM. actives 1.4% (n = 290,000);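 active means binding response more than 3 SD above or below the average of its plate-row segment, actives on both sides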;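 further: Alexa488 bead fluorescence after subtracting the streptavidin-only scavenger bead signal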
Target sequence (Q99759 whole entry, looked up, the tested form may be a part): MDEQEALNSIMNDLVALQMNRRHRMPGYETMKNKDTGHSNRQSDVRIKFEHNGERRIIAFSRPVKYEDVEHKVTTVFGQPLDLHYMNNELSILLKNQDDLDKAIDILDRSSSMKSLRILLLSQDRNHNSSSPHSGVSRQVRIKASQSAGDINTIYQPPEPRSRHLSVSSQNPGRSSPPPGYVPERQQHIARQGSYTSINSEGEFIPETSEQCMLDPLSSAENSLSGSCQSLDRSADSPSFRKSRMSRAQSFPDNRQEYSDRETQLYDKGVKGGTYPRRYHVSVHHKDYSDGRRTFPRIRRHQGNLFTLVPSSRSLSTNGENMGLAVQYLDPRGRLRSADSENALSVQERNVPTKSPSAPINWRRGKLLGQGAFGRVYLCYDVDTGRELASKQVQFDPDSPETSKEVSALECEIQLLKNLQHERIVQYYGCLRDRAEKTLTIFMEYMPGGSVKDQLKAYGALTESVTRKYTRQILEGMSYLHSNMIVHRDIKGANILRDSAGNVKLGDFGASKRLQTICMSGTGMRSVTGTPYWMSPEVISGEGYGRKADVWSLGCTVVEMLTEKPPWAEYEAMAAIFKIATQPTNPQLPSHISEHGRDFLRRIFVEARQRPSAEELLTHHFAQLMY
IMP-1 inh = inhibitors of Pseudomonas aeruginosa IMP-1 metallo-beta-lactamase | purified IMP-1, nitrocefin hydrolysis, epi-absorbance fluorescence | actives 0.45% (n = 290,000) | inhibition, % at 5.6 µM;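 active means inhibition above the mean plus 3 SD of all compounds in the same screening run, cut at about 4.5% in these data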;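 further: 0% = IMP-1 with DMSO and 100% = DMSO wells lacking enzyme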
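System: Purified IMP-1 | Read-out basis: Percent enzyme inhibition | Controls: IMP-1 with DMSO as 0%, enzyme-free DMSO as 100% | Replicates: One well per compound | Doses: 5.6 µM nominal single concentration | Detection: Epi-absorbance fluorescence, 480 nm excitation, 530 nm emission | Incubation: 25 °C, 15 min preincubation, 25 min reaction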
MEKK2 WT-MEK5 = raises or lowers MEK5 binding to wildtype human MEKK2 PB1 domain; Q9Y2U5; bead flow cytometry, Alexa488-MEK5 binding to MEKK2 WT; actives lie on both sides; binding response (% of control), % at 10 µM; actives 1.1% (n = 290,000); in the data active means binding response below about 67% or above about 130%
VIM-2 inh = inhibitors of Pseudomonas aeruginosa VIM-2 metallo-beta-lactamase; purified VIM-2, nitrocefin hydrolysis, epi-absorbance fluorescence; inhibition, % at 5.6 µM; actives 0.89% (n = 290,000);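 active means inhibition above the mean of all tested compounds plus 3 SD, cutoff set per screening run, cut at about 7.5% in these data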;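 further: red hydrolysis product quenches plate fluorescence so inhibitors raise well fluorescence; 0% = enzyme with DMSO and 100% = DMSO without enzyme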
MEKK2wt confirm = raises or lowers MEK5 binding to wildtype human MEKK2, retest. shares compounds with MEKK3 PB1 HTS. bead flow cytometry, Alexa488-MEK5 binding to MEKK2 WT; actives lie on both sides. binding response (% of control), % at 10 µM. actives 2.4% (n = 5,900); in the data active means binding response below about 16% or above about 210%; inactive means in between
MEKK2mut confirm = signal of MEK5 binding to mutant human MEKK2, retest; percent response, % at 10 µM; bead flow cytometry, Alexa488-MEK5 binding to MEKK2 mutant; shares compounds with MEKK3 PB1 HTS; actives 2% (n = 5,900); AID 1893; in the data active means percent response mostly above about 71%, no sharp cut-off; inactive means mostly below about 38%;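 further: higher means compound restores mutant binding toward wildtype level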
MEKK3 confirm = MEKK3-MEK5 PB1 inhibition, single concentration confirmation; shares compounds with MEKK3 PB1 HTS; bead flow cytometry, Alexa488-MEK5 binding to MEKK3; active compounds read low; binding response (% of control), % at 10 µM; actives 1.8% (n = 5,900); AID 1894;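 active means binding response below 72% of control, or above a set upper limit, though filed actives all read lower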;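 further: 100% = DMSO only wells and 0% = binding blocked by excess unlabeled MEK5; lower values mean stronger disruption of MEK5 binding to MEKK3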
* marks the source's active call; other numbers are inactive results; · = no result given; [ ] = another dose, or the depositor's remark. This is a sample that favours compounds with a hit; in the whole collection about 3.4% have one here.

SMILES	MEKK2mut PB1 HTS	MEKK3 PB1 HTS	IMP-1 inh	MEKK2 WT-MEK5	VIM-2 inh	MEKK2wt confirm	MEKK2mut confirm	MEKK3 confirm
O=C1CC(c2ccc3c(c2)OCCO3)Oc2ccc([N+](=O)[O-])cc21 (configuration not stated)	17	109	-2	134*	0	93	-27	95
O=C(CSc1nc2ccccc2s1)N1N=C(c2cccs2)CC1c1ccc(F)cc1 (configuration not stated)	-1	73*[inhibitor]	-2	95	-2	95	-7	98
CCOc1ncccc1C(=O)OCC(=O)Nc1ccc(C)c(S(=O)(=O)N(C)C)c1	-10	73*[inhibitor]	1	82	1	100	2	99
CN1CCN(CC/C=C2/c3ccccc3Sc3ccc(S(=O)(=O)N(C)C)cc32)CC1	19	78	0	143*	2	127	10	101
O=C(CSc1nc2ccc([N+](=O)[O-])cc2[nH]1)NC1CCCCC1	4	105	-1	103	1	·	·	·
COc1ccc(C(CC(=O)NCc2ccccc2)Sc2n[nH]c(-c3ccccc3)n2)cc1 (configuration not stated)	13	98	-4	119	1	·	·	·
CC(C)(C)NC(=O)COC(=O)/C=C/c1ccc(F)cc1	9	102	-1	92	-1	·	·	·
N#CCCN(Cc1ccncc1)C(=S)NC1CC2C=CC1C2 (configuration not stated)	-53	47*[inhibitor]	1	55	0	103	3	102
Oc1cccc(-n2nnnc2SCc2ccccc2F)c1	4	106	-2	102	-2	·	·	·
O=c1oc2ccc3ccccc3c2c2c1SC(C(F)(F)F)C2 (configuration not stated)	8	124*	-1	115	0	94	-7	99
CN1CCN(C(=O)C23CCC(C)(C(=O)C2Br)C3(C)C)CC1 (configuration not stated)	30	135*	-5	122	-1	98	-3	100
CSc1ccc(-c2sc(Nc3ccccc3)n[n+]2-c2ccccc2)cc1	10	106	-2	148*	0	121	31	102
COc1cc(OC)c(NC(=O)C2CCCO2)cc1Cl (configuration not stated)	0	104	-2	104	0	·	·	·
CCOc1ccc(CCN2C(=O)C(=O)N([C@H](CCCN(C)Cc3ccccc3)CNCc3ccccc3)C[C@@H]2C(C)C)cc1	5	96	·	105	·	·	·	·
COc1ccccc1NC(=S)N1CCC(c2nc3ccccc3o2)CC1	6	95	-2	105	-1	·	·	·
O=[N+]([O-])c1cc(C(F)(F)F)ccc1NCCCCNS(=O)(=O)c1ccc(Cl)cc1	0	100	0	120	-1	·	·	·
CC1(C)CC2CN(C(=O)Cc3ccccc3)C(C)(C2)C1 (configuration not stated)	2	101	-2	102	-3	·	·	·
Cc1ccc(CNC(=O)c2ccc3nc4[nH]c5ccccc5c4nc3c2)cc1	-1	72*[inhibitor]	-3	97	1	91	-3	97
O=C(c1ccco1)N1CCN(C(=O)c2ccc(COc3ccc4c(c3)CCC4)o2)CC1	-9	0.0*[inhibitor]	-1	-4.0*[inhibitor]	0	98	-1	99
CCSC1=N/C(=C\c2ccccc2)C(=O)N1c1ccc(OC)cc1	-13	74*[inhibitor]	1	70	-1	100	1	107
CCN(CC)CCC(c1ccc(OC)cc1)c1c(O)cc(OC)cc1OC (configuration not stated)	1	90	·	95	·	·	·	·
COC(=O)c1sccc1NC(=O)c1ccc(OC)cc1	5	111	0	109	-1	·	·	·
CC1=CC2=NC(=O)/C(=C\c3cccn3CCOc3ccccc3)C(=N)N2O1	1	132*	-3	110	0	100	-4	104
Cc1cc(N/N=C/c2ccccc2O)nc(-c2ccccc2O)n1	1	93	-5	121	-4	·	·	·
O=c1nc(/C=C/c2ccc(-c3ccc(F)cc3)o2)cc(C(F)(F)F)[nH]1	2	102	0	100	0	·	·	·
SMILES	MEKK2mut PB1 HTS	MEKK3 PB1 HTS	IMP-1 inh	MEKK2 WT-MEK5	VIM-2 inh	MEKK2wt confirm	MEKK2mut confirm	MEKK3 confirm
NC1=NC(=O)/C(=C/c2cn(CCC(=O)O)nc2-c2ccc(F)cc2)S1	1	129*	-4	111	-2	98	-2	100
CCOc1cc(-c2sc(Nc3ccccc3)n[n+]2-c2ccc(F)cc2)ccc1OC	2	102	-3	105	-5	·	·	·
CCOC(=O)N1CCN(C(=O)CCNS(=O)(=O)c2ccc3c(c2)c(=O)n(C)c(=O)n3C)CC1	-7	107	-1	96	-4	·	·	·
Cc1ccc(Sc2ccc(CO)cc2[N+](=O)[O-])cc1	-1	99	0	97	-1	·	·	·
NS(=O)(=O)c1cccc(NC(=O)CN2CCc3ccccc32)c1	18	98	-1	21*[inhibitor]	-1	84	-18	90
C/C(CC(=O)Nc1cccc(Cl)c1Cl)=N\NC(=O)c1ccccc1C	-18	3.0*[inhibitor]	-2	4.0*[inhibitor]	-3	97	4	102
COC(=O)C1=C(C)N(CC2CC2)C(=NCc2cc(OC)c(OC)c(OC)c2)N[C@H]1c1ccccc1	0	100	-5	99	-3	·	·	·
O=C1CC(c2cccc(Oc3ccccc3)c2)NC(=O)N1 (configuration not stated)	-21	0.0*[inhibitor]	-2	-1.0*[inhibitor]	-2	101	2	101
O=C(c1ccc2snnc2c1)N1CCN(c2ccccc2)CC1	8	129*	-2	131	0	92	-8	95
COCCNC(=O)c1cc2c(=O)[nH]c3ccccc3c2s1	6	100	0	106	0	·	·	·
COCCNCC(O)CON=C1c2ccccc2-c2ccccc21 (configuration not stated)	11	106	0	120	6	·	·	·
C#CCOCCOCCOCCNc1nc(N2CCN(C(=O)[C@H]([C@@H](C)CC)n3cc([C@@H](N)CC(C)C)nn3)CC2)nc(N2CCN(C(=O)[C@H](Cc3cc4ccccc4[nH]3)n3cc([C@@H](N)C(C)CC)nn3)CC2)n1 (some centres not stated)	37*	61	·	184*	·	227*	90*	106
CCOC(=O)c1c(-c2ccc(F)cc2)csc1/N=C/N(C)C	2	129*	-2	117	-3	103	6	107
CCN(CC)C(=O)c1cc(C(C)(C)C)c(O)c(C(C)(C)C)c1	0	128*	-2	105	-1	108	8	105

Compound activity deposited in PubChem BioAssay by several laboratories.
